Measurements published in ChEMBL document CHEMBL1138539, “Synthesis of new 2-(5-substituted-3-phenyl-2-pyrazolinyl)-1,3-thiazolino[5,4-b]quinoxaline derivatives and evaluation of their antiamoebic activity” (Eur J Med Chem, 2009).

How the values were obtained:
Entamoeba histolytica [1] = assay: Antiamnesic activity against Entamoeba histolytica HM-1:IMSS after 72 hrs by trypan blue exclusion method; format: functional, organism-based
How it was run: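 Trophozoites grown in TYIS-33 medium and tested by microdilution; amoebae counted by haemocytometer, viability confirmed by trypan blue exclusion. Compounds in DMSO (1 mg/ml stock), two-fold serial dilutions, with medium blanks and untreated controls. After incubation, wells washed in warm 0.9% NaCl, methanol-fixed, eosin-stained, dye released in 0.1 N NaOH, OD 490 nm. IC50 from linear regression of % inhibition versus log dose.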

[2] = Safety index, ratio of IC50 for human kidney epithelial cells to IC50 for Entamoeba histolytica HM-1:IMSS
[3] = Cytotoxicity against human kidney epithelial cells after 44 hrs by MTT assay; format: ADME, cell-based; details: Epithelial cell
Entamoeba histolytica [4] = assay: Antiamoebic activity against Entamoeba histolytica HM-1:IMSS after 72 hrs by microdilution method

IC50 (Entamoeba histolytica [4]) [nM]	SMILES	IC50 (Entamoeba histolytica [1]) [nM]	selectivity ratio ([2]; human kidney epithelial cells)	IC50 [3] [nM]	IC50 (Entamoeba histolytica [1]; in the assay text read “Antiamoebic” for “Antiamnesic”) [nM]	selectivity ratio ([2]; epithelial cell)
–	Cc1ccc(/C=C/C(=O)c2ccccc2)cc1	2120	–	–	–	–
2010	O=C(/C=C/c1ccc(Cl)c(Cl)c1)c1ccccc1	–	> 24.9	> 50000	–	–
–	CC(C)c1ccccc1/C=C/C(=O)c1ccccc1	3480	> 13.2	> 46000	–	–
2600	O=C(/C=C/c1ccccc1Cl)c1ccccc1	–	> 19.2	> 50000	–	–
–	CCc1ccccc1/C=C/C(=O)c1ccccc1	1790	> 27.9	> 50000	–	–
–	Cc1ccc(C2CC(c3ccccc3)=NN2C(N)=S)cc1 (stereo not given)	1580	> 31.7	> 50000	–	–
–	Cc1ccc(C2CC(c3ccccc3)=NN2c2nc3nc4ccccc4nc3s2)cc1 (stereo not given)	–	> 46.4	> 14000	300	–
3200	Cc1cc(C)c(C2CC(c3ccccc3)=NN2c2nc3nc4ccccc4nc3s2)c(C)c1 (stereo not given)	–	> 10.8	> 35000	–	–
–	CCc1ccccc1C1CC(c2ccccc2)=NN1C(N)=S (stereo not given)	1610	> 31.1	> 50000	–	–
230	CC(C)c1ccccc1C1CC(c2ccccc2)=NN1C(N)=S (stereo not given)	–	> 217	> 50000	–	–
890	Clc1cccc(C2CC(c3ccccc3)=NN2c2nc3nc4ccccc4nc3s2)c1Cl (stereo not given)	–	> 56.2	> 50000	–	–
1900	Clc1ccccc1C1CC(c2ccccc2)=NN1c1nc2nc3ccccc3nc2s1 (stereo not given)	–	> 26.3	> 50000	–	–
–	c1ccc(C2=NN(c3nc4nc5ccccc5nc4s3)C(c3c[nH]c4ccccc34)C2)cc1 (stereo not given)	1290	> 14	> 18000	–	–
170	CC(C)c1ccccc1C1CC(c2ccccc2)=NN1c1nc2nc3ccccc3nc2s1 (stereo not given)	–	> 294	> 50000	–	–
–	O=C(/C=C/c1c[nH]c2ccccc12)c1ccccc1	1800	> 24.4	> 44000	–	–
–	NC(=S)N1N=C(c2ccccc2)CC1c1c[nH]c2ccccc12 (stereo not given)	1770	> 30.5	> 54000	–	–
2230	NC(=S)N1N=C(c2ccccc2)CC1c1ccccc1Cl (stereo not given)	–	> 22.4	> 50000	–	–
1410	Cc1cc(C)c(/C=C/C(=O)c2ccccc2)c(C)c1	–	> 35.5	> 50000	–	–
–	NC(=S)N1N=C(c2ccccc2)CC1c1ccccc1 (stereo not given)	1610	> 31.1	> 50000	–	–
4370	Cc1cc(C)c(C2CC(c3ccccc3)=NN2C(N)=S)c(C)c1 (stereo not given)	–	> 11.4	> 50000	–	–
–	c1ccc(C2=NN(c3nc4nc5ccccc5nc4s3)C(c3ccccc3)C2)cc1 (stereo not given)	1490	> 33.5	> 50000	–	–
–	CCc1ccccc1C1CC(c2ccccc2)=NN1c1nc2nc3ccccc3nc2s1 (stereo not given)	1490	> 33.5	> 50000	–	–
–	O=C(/C=C/c1ccccc1)c1ccccc1 [CHALCONE]	1700	> 29.4	> 50000	–	–
1800	Cc1ncc([N+](=O)[O-])n1CCO [METRONIDAZOLE]	–	–	> 100000	–	> 55.6
